Here are results for two compounds from ChEMBL document CHEMBL1165896, “Design, synthesis and evaluation of mutual prodrug of 4-biphenylacetic acid and quercetin tetramethyl ether (BPA-QTME) as gastrosparing NSAID” (Eur J Med Chem, 2010).

Data set [1] is described as follows: Partition coefficient log P by shake flask method. It is filed as physicochemical. The following applies: octanol/water. Summed up: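 Shake flask in n-octanol/phosphate buffer pH 7.4. Compound-saturated octanol shaken with an equal volume of buffer for 24 h at 25 °C, then left 30 min to separate. Both phases quantified by UV against calibration plots.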
A short description of data set [2]: Aqueous solubility at pH. 4. The format is physicochemical.
The nature of data set [3]: Chemical stability assessed as half life of hydrolysis at pH 2. The format is physicochemical. The following applies: buffer. Summed up:
(§1)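 Compound dissolved in preheated HCl buffer pH 2 or isotonic phosphate buffer pH 7.4 and held at 37 °C. Pseudo-first-order rate constants taken from semilog plots of concentration versus time.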

Data set [4] in a line: Chemical stability assessed as half life of hydrolysis at pH 7.4. Conditions: buffer. It is filed as physicochemical. Summed up:
as §1

Data set [5] can be described thus: Stability in presence of 80% human plasma assessed as half life. It is filed as ADME, cell-free. Summed up:
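Citrated human plasma diluted 4:1 with isotonic phosphate buffer pH 7.4 (80% plasma), preheated, shaken at 37 °C. Compound added from a 1 mg/ml stock; samples at intervals diluted and read at 253 nm for released BPA. Rate constant and t½ taken from the linear part of the log BPA concentration versus time plot.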

Data set [6] can be described thus: Antioxidant activity in stomach assessed as superoxide dismutase activity measured per mg of protein (RVb = 325.40 +/- 69 U). The format is functional.
A short description of data set [7]: Antioxidant activity in stomach assessed as catalase activity measured per mg of protein (RVb = 28.38 +/- 2.85 U). The format is functional.
Data set [8] is described as follows: Antioxidant activity in stomach assessed as lipid peroxidation measured per mg of protein (RVb = 4.61 +/- 1.28 nmole). It is filed as functional, tissue-based.
The nature of data set [9]: Antioxidant activity in stomach assessed as myeloperoxidase activity relative to control. The format is functional. Summed up:
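Stomach homogenate from ulcer-study rats (0.01 M phosphate buffer), spun 10,000 rpm, 10 min, 10 °C. Supernatant mixed with o-phenylenediamine (660 µg/ml) and started with 300 mM H2O2; A492 read every 30 s for 5 min. ΔOD/min expressed as % of control activity.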

In data set [10] the test system is Mus musculus. Description: Analgesic activity in mouse assessed as inhibition of acetic acid-induced writhing at 10 mg/kg, po relative to control. It is filed as functional. The essentials: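 Male LACCA mice (25–35 g), fasted overnight, dosed orally in 0.5% CMC (0.1 ml/10 g) 1 h before 1% acetic acid, 10 ml/kg i.p. Writhes counted over 20 min starting 3 min post-challenge. % inhibition = (1 − Nt/Nc) × 100 versus vehicle controls. Mean ± SE of five experiments.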
A general note: An intraperitoneal irritant provokes the stretching counted in writhing tests.

The test system of data set [11] is Rattus norvegicus. Description: Toxicity in Sprague-Dawley rat assessed as ulcer index at dose molar equivalent to 54 mg/kg, po. The following applies: in vivo. Also noted: dose 54 mg/kg, route oral. The format is organism-based. The essentials: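 Overnight-fasted Sprague-Dawley rats given oral doses equimolar to BPA 54 mg/kg; vehicle controls. Killed 4 h after dosing; stomachs opened along greater curvature, saline-washed and scored: 0 none, 1 punctiform <1 mm, 3 filiform <5 mm, 4 punctiform >1 mm or filiform >5 mm. Mean ± SE of five experiments.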

Data set [12] deals with Rattus norvegicus. Description: Antiinflammatory activity in Sprague-Dawley rat assessed as reduction in carrageenan-induced paw edema at dose molar equivalent to 15 mg/kg, po after 4 hrs (RVb = 78.4+/- 2.53%). Also noted: scale not given: the % may be the effect or the level left. On the technique in general: In the carrageenan paw model, swelling and tenderness develop within hours.

The test system of data set [13] is Rattus norvegicus. Description: Antiinflammatory activity in Sprague-Dawley rat assessed as reduction in carrageenan-induced paw edema at dose molar equivalent to 15 mg/kg, po after 5 hrs (RVb = 65.2+/- 1.96%). Also noted: scale not given: the % may be the effect or the level left.
Data set [14] deals with Rattus norvegicus. Description: Antiinflammatory activity in Sprague-Dawley rat assessed as reduction in carrageenan-induced paw edema at dose molar equivalent to 15 mg/kg, po after 2 hrs (RVb = 68.8 +/- 2.06%). Also noted: scale not given: the % may be the effect or the level left.
For data set [15], the system named is Rattus norvegicus. Description: Antiinflammatory activity in Sprague-Dawley rat assessed as reduction in carrageenan-induced paw edema at dose molar equivalent to 15 mg/kg, po after 3 hrs (RVb = 81.1+/- 2.43 %). Also noted: scale not given: the % may be the effect or the level left.

In brackets after ≈: the same amount, converted by molar mass. Bounds are passed on as bounds.

As a reminder, the logP is the decadic logarithm of the partition coefficient of the neutral form, usually between octanol and water. Broadly, the solubility is the dissolved amount per volume that the medium holds. The half-life is the time in which the quantity being followed falls by half. The inhibition in vivo is the change of the read-out against control, counted positive when it falls. Compound `COc1cc(OC)c2c(=O)c(OC(=O)Cc3ccc(-c4ccccc4)cc3)c(-c3ccc(OC)c(OC)c3)oc2c1` showed a logP in data set [1] of 3.95. The compound also showed a solubility in data set [2] of 14.5 µg/mL (≈ 26.2 µM). The figures for the half-life in data set [3], in data set [4] and in [5] were greater than 100 h, greater than 38 h and 0.33 h, respectively. For the same compound, the Activity is 223 U/mg protein in [6]; 22.4 U/mg protein in [7]; 6.42 nM in data set [8]; 118.93% in data set [9]; 31.6% in [12]; 33.1% in data set [13]. Besides, the Activity in data set [14] came out at 34.2%; in data set [15], 37.5%. Besides, the inhibition in vivo at 10 mg/kg in data set [10] stood at 62.4%. Further, the UI in data set [11] was found to be 0.45.
Turning to `O=C(O)Cc1ccc(-c2ccccc2)cc1` [FELBINAC], the Activity in [6] worked out at 26.2 U/mg protein; in data set [7], 3.52 U/mg protein; in [8], 22.6 nM; in data set [9], 238.47%; in data set [12], 25.2%; in data set [13], 29.1%. The values for the Activity in data set [14] and in [15] were 26.9% and 26.5%, respectively. Also, the inhibition in vivo at 10 mg/kg in data set [10] turned out to be 68.6%. For the same compound, the UI in [11] was 6.2.
